Source: ChEMBL document CHEMBL1629485, “Lead identification of conformationally restricted β-lactam type combretastatin analogues: synthesis, antiproliferative activity and tubulin targeting effects” (Eur J Med Chem, 2010)

Assays:
MDA-MB-231 [1] = experiment: Cell cycle arrest in estrogen receptor deficient human MDA-MB-231 cells assessed as accumulation at S phase at 10 uM after 24 hrs using propidium iodide staining by flow cytometry relative to control; type: functional
Procedure, shortened: (§1)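 MDA-MB-231 cells in DMEM with 10% FBS and 2 mM L-glutamine, seeded at 18 × 10⁴ cells/mL. Exposed to test agent at the stated final concentration, or to 1% (v/v) ethanol vehicle, for 24, 48 or 72 h. Harvested by scraping and centrifugation, then RNase A treatment and propidium iodide DNA staining for at least 30 min at 37 °C. 10,000 cells per sample read at 488 nm by flow cytometry; mean ± SD of three experiments.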

MDA-MB-231 [2] = experiment: Cell cycle arrest in estrogen receptor deficient human MDA-MB-231 cells assessed as accumulation at G1 phase at 1 uM after 72 hrs using propidium iodide staining by flow cytometry relative to control; type: functional; procedure, shortened: as §1
MDA-MB-231 [3] = experiment: Cell cycle arrest in estrogen receptor deficient human MDA-MB-231 cells assessed as accumulation at G2/M phase at 10 uM after 24 hrs using propidium iodide staining by flow cytometry relative to control; type: functional; procedure, shortened: as §1
MDA-MB-231 [4] = experiment: Cell cycle arrest in estrogen receptor deficient human MDA-MB-231 cells assessed as accumulation at G2/M phase at 10 uM after 72 hrs using propidium iodide staining by flow cytometry relative to control; type: functional; procedure, shortened: as §1
MDA-MB-231 [5] = experiment: Cell cycle arrest in estrogen receptor deficient human MDA-MB-231 cells assessed as accumulation at G2/M phase at 10 nM after 48 hrs using propidium iodide staining by flow cytometry relative to control; type: functional; procedure, shortened: as §1
MDA-MB-231 [6] = experiment: Antiproliferative activity against estrogen receptor deficient human MDA-MB-231 cells after 72 hrs by MTT assay; type: functional, cell-based; conditions: MDA-MB-231, 72 h
Procedure, shortened: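 MCF-7 grown in Eagle's MEM with 10% FBS, 2 mM L-glutamine, penicillin/streptomycin and 1% non-essential amino acids; MDA-MB-231 grown in DMEM with 10% FBS, 2 mM L-glutamine and penicillin/streptomycin. Seeded at 2.5 × 10⁴ cells/mL, 24 h at 37 °C. Ethanol-stock compound, 1 nM–100 μM, 72 h, ethanol 1% v/v vehicle. MTT at 1 mg/mL final, 2 h dark, 37 °C, DMSO solubilised. Viability vs untreated control. IC50 is mean of three experiments in triplicate.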

MDA-MB-231 [7] = experiment: Cell cycle arrest in estrogen receptor deficient human MDA-MB-231 cells assessed as accumulation at G2/M phase at 10 nM after 24 hrs using propidium iodide staining by flow cytometry relative to control; type: functional; procedure, shortened: as §1
MDA-MB-231 [8] = experiment: Cell cycle arrest in estrogen receptor deficient human MDA-MB-231 cells assessed as accumulation at S phase at 100 nM after 24 hrs using propidium iodide staining by flow cytometry relative to control; type: functional; procedure, shortened: as §1
MDA-MB-231 [9] = experiment: Cell cycle arrest in estrogen receptor deficient human MDA-MB-231 cells assessed as accumulation at G2/M phase at 100 nM after 48 hrs using propidium iodide staining by flow cytometry relative to control; type: functional; procedure, shortened: as §1
MDA-MB-231 [10] = experiment: Cell cycle arrest in estrogen receptor deficient human MDA-MB-231 cells assessed as accumulation at sub-G1 phase at 10 uM after 24 hrs using propidium iodide staining by flow cytometry relative to control; type: functional; procedure, shortened: as §1
MDA-MB-231 [11] = experiment: Cell cycle arrest in estrogen receptor deficient human MDA-MB-231 cells assessed as accumulation at G1 phase at 1 uM after 24 hrs using propidium iodide staining by flow cytometry relative to control; type: functional; procedure, shortened: as §1
MDA-MB-231 [12] = experiment: Cell cycle arrest in estrogen receptor deficient human MDA-MB-231 cells assessed as accumulation at G2/M phase at 10 uM after 48 hrs using propidium iodide staining by flow cytometry relative to control; type: functional; procedure, shortened: as §1
MDA-MB-231 [13] = experiment: Cell cycle arrest in estrogen receptor deficient human MDA-MB-231 cells assessed as appearance of polyploidy at 100 nM after 48 hrs using propidium iodide staining by flow cytometry relative to control; type: functional
Procedure, shortened: (§2)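 MDA-MB-231 cells seeded at 18 × 10⁴ cells/mL and exposed to 1% (v/v) ethanol vehicle or compound at final concentrations (10 nM, 100 nM, 10 µM at all times; 1 µM also at 24 and 72 h). Cells harvested after 24, 48 or 72 h and treated with RNase A and propidium iodide for at least 30 min at 37 °C. 10,000 cells read at 488 nm by flow cytometry. Percent cells per phase reported, including polyploid; mean ± SD of three experiments.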

MDA-MB-231 [14] = experiment: Cell cycle arrest in estrogen receptor deficient human MDA-MB-231 cells assessed as appearance of polyploidy at 10 nM after 24 hrs using propidium iodide staining by flow cytometry relative to control; type: functional; procedure, shortened: as §1
MDA-MB-231 [15] = experiment: Cell cycle arrest in estrogen receptor deficient human MDA-MB-231 cells assessed as accumulation at S phase at 10 nM after 72 hrs using propidium iodide staining by flow cytometry relative to control; type: functional; procedure, shortened: as §1
MDA-MB-231 [16] = experiment: Cell cycle arrest in estrogen receptor deficient human MDA-MB-231 cells assessed as accumulation at sub-G1 phase at 10 uM after 72 hrs using propidium iodide staining by flow cytometry relative to control; type: functional; procedure, shortened: as §1
MDA-MB-231 [17] = experiment: Cell cycle arrest in estrogen receptor deficient human MDA-MB-231 cells assessed as accumulation at G1 phase at 100 nM after 72 hrs using propidium iodide staining by flow cytometry relative to control; type: functional; procedure, shortened: as §1
MDA-MB-231 [18] = experiment: Cell cycle arrest in estrogen receptor deficient human MDA-MB-231 cells assessed as appearance of polyploidy at 10 uM after 24 hrs using propidium iodide staining by flow cytometry relative to control; type: functional; procedure, shortened: as §1
MDA-MB-231 [19] = experiment: Cell cycle arrest in estrogen receptor deficient human MDA-MB-231 cells assessed as accumulation at G1 phase at 10 nM after 24 hrs using propidium iodide staining by flow cytometry relative to control; type: functional; procedure, shortened: as §1
MDA-MB-231 [20] = experiment: Cell cycle arrest in estrogen receptor deficient human MDA-MB-231 cells assessed as accumulation at G2/M phase at 1 uM after 24 hrs using propidium iodide staining by flow cytometry relative to control; type: functional; procedure, shortened: as §1
MDA-MB-231 [21] = experiment: Cell cycle arrest in estrogen receptor deficient human MDA-MB-231 cells assessed as accumulation at sub-G1 phase at 1 uM after 72 hrs using propidium iodide staining by flow cytometry relative to control; type: functional; procedure, shortened: as §1
MDA-MB-231 [22] = experiment: Cell cycle arrest in estrogen receptor deficient human MDA-MB-231 cells assessed as accumulation at S phase at 10 uM after 48 hrs using propidium iodide staining by flow cytometry relative to control; type: functional; procedure, shortened: as §1
MDA-MB-231 [23] = experiment: Cell cycle arrest in estrogen receptor deficient human MDA-MB-231 cells assessed as accumulation at G1 phase at 10 nM after 72 hrs using propidium iodide staining by flow cytometry relative to control; type: functional; procedure, shortened: as §1
MDA-MB-231 [24] = experiment: Cell cycle arrest in estrogen receptor deficient human MDA-MB-231 cells assessed as appearance of polyploidy at 100 nM after 24 hrs using propidium iodide staining by flow cytometry relative to control; type: functional; procedure, shortened: as §2
MDA-MB-231 [25] = experiment: Cell cycle arrest in estrogen receptor deficient human MDA-MB-231 cells assessed as appearance of polyploidy at 1 uM after 72 hrs using propidium iodide staining by flow cytometry relative to control; type: functional; procedure, shortened: as §1
MDA-MB-231 [26] = experiment: Cell cycle arrest in estrogen receptor deficient human MDA-MB-231 cells assessed as accumulation at S phase at 10 uM after 72 hrs using propidium iodide staining by flow cytometry relative to control; type: functional; procedure, shortened: as §1
MCF7 = experiment: Cytotoxicity against human MCF7 cells expressing estrogen receptor assessed as LDH release at 10 uM; type: functional
Procedure, shortened: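 After compound treatment, LDH was measured with a commercial LDH kit. Result is % cell lysis at 10 μM compound.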

Q: Which Activity (MDA-MB-231 [1]) does the source give for `COc1ccc(C2CC(=O)N2c2cc(OC)c(OC)c(OC)c2)cc1O` (configuration not stated) here?
A: 3.72%

Q: And the Activity (MDA-MB-231 [2])?
A: 14.29%

Q: What about the Activity (MDA-MB-231 [3]) of the same compound?
A: 55.36%

Q: What about the Activity (MDA-MB-231 [4]) of the same compound?
A: 21.81%

Q: What about the Activity (MDA-MB-231 [5]) of the same compound?
A: 23.71%

Q: And the IC50 (MDA-MB-231 [6])?
A: 54 nM

Q: What about the Activity (MDA-MB-231 [7]) of the same compound?
A: 25.61%

Q: And the Activity (MDA-MB-231 [8])?
A: 6.05%

Q: What about the Activity (MDA-MB-231 [9]) of the same compound?
A: 36.42%

Q: And the Activity (MDA-MB-231 [10])?
A: 3.18%

Q: What about the Activity (MDA-MB-231 [11]) of the same compound?
A: 19.22%

Q: What about the Activity (MDA-MB-231 [12]) of the same compound?
A: 27.25%

Q: And the Activity (MDA-MB-231 [13])?
A: 4.61%

Q: What about the Activity (MDA-MB-231 [14]) of the same compound?
A: 2.84%

Q: What about the Activity (MDA-MB-231 [15]) of the same compound?
A: 9.08%

Q: And the Activity (MDA-MB-231 [16])?
A: 46.49%

Q: What about the Activity (MDA-MB-231 [17]) of the same compound?
A: 13.9%

Q: What about the Activity (MDA-MB-231 [18]) of the same compound?
A: 3.85%

Q: What about the Activity (MDA-MB-231 [19]) of the same compound?
A: 48.33%

Q: And the Activity (MDA-MB-231 [20])?
A: 63.16%

Q: And the Activity (MDA-MB-231 [21])?
A: 50.53%

Q: And the Activity (MDA-MB-231 [22])?
A: 4.47%

Q: And the Activity (MDA-MB-231 [23])?
A: 48.24%

Q: What about the Activity (MDA-MB-231 [24]) of the same compound?
A: 4.87%

Q: What about the Activity (MDA-MB-231 [25]) of the same compound?
A: 5.97%

Q: And the Activity (MDA-MB-231 [26])?
A: 9.66%

Q: And the Activity (MCF7)?
A: 9%
